# Assay outcomes (PubChem BioAssay)
# Mdm2-MdmX inh: inhibitors of human Mdm2/MdmX interaction | AID 485346 | SaOS-2 split-luciferase Mdm2/MdmX complementation, luminescence | inhibition, % at 8 µM | actives 3% (n = 330,000) | O15151+Q00987;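 active = inhibition of at least 50% at 8 µM in the primary screen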
# Target sequence (O15151 whole entry, looked up): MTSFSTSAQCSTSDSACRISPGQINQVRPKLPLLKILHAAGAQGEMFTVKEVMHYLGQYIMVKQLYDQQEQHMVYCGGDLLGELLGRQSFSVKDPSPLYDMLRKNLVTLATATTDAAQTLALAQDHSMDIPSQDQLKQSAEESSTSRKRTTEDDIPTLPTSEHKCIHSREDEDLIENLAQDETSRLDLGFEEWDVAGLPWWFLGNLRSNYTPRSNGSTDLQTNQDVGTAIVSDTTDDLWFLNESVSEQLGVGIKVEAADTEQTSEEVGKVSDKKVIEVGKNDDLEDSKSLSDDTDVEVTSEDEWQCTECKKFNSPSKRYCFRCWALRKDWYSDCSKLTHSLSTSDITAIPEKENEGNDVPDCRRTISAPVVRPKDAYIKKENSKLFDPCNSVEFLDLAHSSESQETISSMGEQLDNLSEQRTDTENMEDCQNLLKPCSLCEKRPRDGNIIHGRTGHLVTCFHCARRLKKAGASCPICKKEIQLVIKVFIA
# Target sequence (Q00987 whole entry, looked up): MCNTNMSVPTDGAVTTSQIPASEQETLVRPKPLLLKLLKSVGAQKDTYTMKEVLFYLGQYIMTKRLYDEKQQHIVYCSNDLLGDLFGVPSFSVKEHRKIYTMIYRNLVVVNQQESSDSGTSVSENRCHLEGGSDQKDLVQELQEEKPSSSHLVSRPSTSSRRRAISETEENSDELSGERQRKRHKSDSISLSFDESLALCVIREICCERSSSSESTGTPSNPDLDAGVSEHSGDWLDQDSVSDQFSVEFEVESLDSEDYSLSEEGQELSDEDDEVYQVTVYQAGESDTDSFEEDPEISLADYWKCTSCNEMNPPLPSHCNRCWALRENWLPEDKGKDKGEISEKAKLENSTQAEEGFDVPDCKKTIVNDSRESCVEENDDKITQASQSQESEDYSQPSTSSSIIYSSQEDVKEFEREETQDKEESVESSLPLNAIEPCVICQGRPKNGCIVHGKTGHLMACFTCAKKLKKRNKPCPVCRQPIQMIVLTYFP
# CSC inhib: cancer stem cell inhibition. actives 1.1% (n = 300,000). inhibition, % at 7.5 µM. cancer stem cell-like cells viability, luminescence; in the data active = inhibition above about 75%; inconclusive = no clear call, values can overlap the other calls; tested in HMLE shEcad cells
# T cruzi repl: blocks replication of Trypanosoma cruzi; actives 1.4% (n = 300,000); inhibition, % (concentration not given with the values); T. cruzi beta-gal in NIH3T3, luminescence, 90 h;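 active = mean inhibition across valid replicates above about 55%, limit read from the data; inconclusive = mean below that limit but half or more replicates reach it; inactive = mean below it, under half of replicates reach it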;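 also: signal also drops with host cell toxicity which is not excluded here; 0% = plate median of DMSO wells and 100% = zero luminescence signal; higher percent means less beta-gal luminescence so fewer parasites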
#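 Test system: β-gal T. cruzi (Tulahuen C4) inside NIH/3T3 cells / Quantity: 5,000 cells/well / Measured by: luminescence from GalScreen with 0.05% NP40, read after 60 min / Medium: DMEM plus 2% FBS / Measure: parasite load inhibition, % / Reagent: Tulahuen C4 trypomastigotes, 5000/well / Schedule: co-culture of at least 90 h after 3 h attachment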
# NALP3 yeast inh: blocks the NALP3 inflammasome reconstituted in yeast; inhibition, % at 10 µM; actives 0.39% (n = 330,000); Yeast reconstituted NLRP3/ASC/caspase-1, beta-gal luminescence, 24 h;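 active = inhibition of 50% or more; inactive = inhibition below 50%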;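 also: plate controls were induced DMSO wells for no effect and uninduced yeast grown without galactose for full effect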
# Beta cell apopt: blocks beta cell apoptosis | AID 435005 | protection from apoptosis, % (test concentration not listed) | INS-1E cytokine-induced death, ATP luminescence, 48 h; percent of positive-control rescue, neutral wells zero | actives 0.8% (n = 300,000);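 active = Every replicate reaches about 75%, or at least half do and their mean reaches it too, limit read from the data; inconclusive = At least half of replicates reach the limit but their mean does not; inactive = Under half of replicates reach the limit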;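 also: 0% = cytokine-treated negative control wells and 100% = positive control rescue; higher means more ATP so stronger rescue from cytokine killing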
# Calb FLC: C. albicans growth modulation with fluconazole; actives 0.57% (n = 300,000); growth inhibition, % (no concentration beside the values); C. albicans CaCi-2 (fluconazole-resistant clinical isolate) + fluconazole, Alamar Blue growth, 48 h;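 active = growth inhibition above about 58% in most replicates, limit read from the data, passing the limit was not always enough; inconclusive = exactly half the replicates above a set limit; inactive = most replicates below a set limit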;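 also: all wells also contain fluconazole at 8 µg/ml as a sub-toxic cotreatment; 0% = median of DMSO wells and 100% = median of geldanamycin control wells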
# NALP3 yeast conf: confirmation of NALP3 inhibitors in yeast. actives 81% (n = 1,300). shares compounds with NALP3 yeast inh. yeast expressing human NALP3, luminescence. inhibition, % at 10 µM. AID 435006; in the data active = inhibition above about 48%
# Casp1 ASC ctr: active in yeast caspase-1-ASC counter-screen for NALP3 inhibitors. yeast expressing Caspase-1-ASC, luminescence counter screen. shares compounds with NALP3 yeast inh. actives 66% (n = 1,000). inhibition, % at 10 µM. AID 488784
# NALP3 retest: confirmation retest of NALP3 inhibitors in yeast; shares compounds with NALP3 yeast inh; yeast expressing human NALP3, luminescence read-out; inhibition, % at 10 µM; actives 53% (n = 1,000); AID 488794
# Mdm2 MdmX conf: confirmation of human Mdm2/MdmX interaction inhibitors. actives 55% (n = 10,000). Mdm2-MdmX binding, luminescent assay. shares compounds with Mdm2-MdmX inh. inhibition, % at 8 µM; in the data active = inhibition above about 40%
# FLuc counter: full-length luciferase inhibition in Mdm2/MdmX counter-screen | shares compounds with Mdm2-MdmX inh | SaOS-2 full-length luciferase counterscreen, luminescence | inhibition, % at 8 µM | actives 77% (n = 6,200) | AID 504607;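 active = mean inhibition at 8 µM reaching about 37%, which flags the compound as non-specific, limit read from the data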;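 also: p53-null SaOS-2 cells with luciferase driven by a doxycycline-inducible promoter; compound on cells about two nights before reading with doxycycline added after day one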
# The depositor's hits bear a star; ? = inconclusive; · = no result given. An excerpt weighted towards active compounds, which were near 5.3% of everything screened. Rule as the data show it, unless noted: active = inhibition above about 50%; inactive = the rest.
SMILES,Mdm2-MdmX inh,CSC inhib,T cruzi repl,NALP3 yeast inh,Beta cell apopt,Calb FLC,NALP3 yeast conf,Casp1 ASC ctr,NALP3 retest,Mdm2 MdmX conf,FLuc counter
CCN1/C(=C/C=C/c2oc3ccc(-c4ccccc4)cc3[n+]2CC)Oc2ccc(-c3ccccc3)cc21,97*,116*,90*,67*,111*,75*,68*,22,43,92*,1
Cc1ccc(NC(=S)NCc2cccs2)cc1,10,-5,-28,22,5,-28,·,·,·,·,·
O=c1cc(-c2ccc(O)cc2)oc2ccc3ccccc3c12,68*,90*,·,61*,45,·,81*,58*,54*,66*,75*
Cc1cc([N+](=O)[O-])ccc1-c1ccc(/C=N/NC(=O)Cc2ccccc2)o1,47,8,5,7,2,-1,·,·,·,·,·
CC(C)NC(=O)c1c(O)c2ccccc2[nH]c1=O,84*,-5,-14,54*,0,35,72*,37,53*,83*,46*
CC(C)(C)[C@H]1C=C(C(=O)Nc2ccccc2)O[C@@H](OCc2ccc(CO)cc2)C1,13,-17,6,53*,9,2,59*,61*,53*,·,·
CN(C)CCN=Cc1c(O)n(Cc2ccc3c(c2)OCO3)c(=O)c2ccccc12,10,-6,46,32,0,0,·,·,·,·,·
COc1ccc(COc2cc(-c3cccc(OC)c3)nc3ccc(NC(=O)c4ccccc4)cc23)cc1,21,45,29,12,7,26,·,·,·,·,·
C[C@@H](C[C@@H](O)[C@H](O)C(C)(C)O)[C@@H]1CC[C@]2(C)C3=CC[C@H]4C(C)(C)C(=O)CC[C@]4(C)[C@H]3CC[C@@]12C,51*,-6,48,62*,·,-5,76*,·,·,40*,96*
COc1ccc(C2(C)CC(C)(C)Nc3ccccc32)cc1 (stereo not given),22,39,-2,55*,-3,-2,51*,45,38,·,·
CCOC(=O)c1sc(NC(=O)c2cc3ccccc3o2)nc1C,-179,8,0,13,-13,1,·,·,·,·,·
COc1ccc(CN2CCNC(=O)C2CC(=O)N2CCc3ccccc3C2)c(OC)c1 (stereo not given),10,-9,-1,12,-5,-6,·,·,·,·,·
Cc1ccc2sc(N(CCCN(C)C)C(=O)CCS(=O)(=O)c3ccccc3)nc2c1C,60*,56,63*,53*,-3,-6,77*,66*,54*,57*,30
CCSc1nsc(NC(=O)Nc2cccc(F)c2)n1,94*,93*,42,50*,·,-7,78*,47,85*,88*,26
Cc1ccc(/C=C/C(=O)NCc2ccc3c(c2)OCO3)o1,4,17,-6,23,-18,-1,·,·,·,·,·
CCOc1cc(/C=N/Nc2cc(C)nc(-n3nc(C)cc3C)n2)ccc1O,73*,25,30,77*,99*,6,54*,19,36,40,23
N#C/C(=N\Nc1ccc(Cl)c(Cl)c1)C(=O)C1CC1,58*,70,-13,62*,52,-2,87*,·,·,72*,47*
Cc1cccc(C)c1OCC(=O)NNC(=O)CCCn1c(=O)oc2ccccc21,12,-6,·,-4,-9,·,·,·,·,·,·
Cc1ccc(C(=O)/C=C/Nc2ccccn2)cc1,55*,-1,-17,53*,2,-13,20,·,·,38,·
CSc1ccc(/C=N/NC(=O)CNc2cccc3ccccc23)cc1,27,4,6,11,-6,-5,·,·,·,·,·
CC(C)(C)C(=O)Nc1ccc(C(=O)NCc2cccnc2)cc1,1,20,-7,3,2,1,·,·,·,·,·
